Experimental data taken from ChEMBL document CHEMBL1148134, “Differentiation- and apoptosis-inducing activities by pentacyclic triterpenes on a mouse melanoma cell line” (J Nat Prod, 2002).
The source made the active and inactive calls. The rule behind the calls is not given here.

Columns and labels:
B16 [1] = assay: Growth inhibition of mouse B16 2F2 cells after 3 days; assay type: functional, cell-based; details: B16, 72 h
Method in brief: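 B16 2F2 melanoma subclone, 1 × 10^5 cells per 1 mL aliquot, exposed to a range of triterpene concentrations for 3 days. Viable cells counted as in earlier work. IC50 = concentration giving 50% growth inhibition.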

B16 [2] = assay: Induction of melanogenesis in mouse B16 2F2 cells assessed as intracellular melanin content after 3 days; assay type: functional; details: B16, 72 h, read-out: ED50 (the source's name)
Method in brief: (§1)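 Aliquots of 1 × 10^5 B16 2F2 cells in 1 mL incubated 3 days (72 h) across a triterpene concentration range, including 1.0 and 10 µM. Intracellular melanin content measured per previously described method. ED50 derived from dose-response curves of melanogenesis up-regulation.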

B16 [3] = assay: Induction of apoptosis in mouse B16 2F2 cells assessed as condensation and fragmentation of nuclei at 10 uM after 48 hrs by Hoechst 33258 staining based fluorescence microscopy; assay type: functional
Method in brief: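 B16 2F2 cells held with or without triterpene at 10 µM for 48 h, collected, washed in PBS, fixed in 1% glutaraldehyde, then stained 30 min with 50 µM Hoechst 33258. Nuclear condensation/fragmentation scored by fluorescence microscopy, apoptotic cells counted manually on at least 200 cells.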

B16 [4] = assay: Induction of melanogenesis in mouse B16 2F2 cells assessed as intracellular melanin content up to 10 uM after 3 days; assay type: functional, cell-based; method in brief: as §1

Row | SMILES | IC50 (B16 [1]) [µM] | EC50 (B16 [2]) [µM] | Activity (B16 [3]) [%] | Activity (B16 [4])
1 | C[C@H]1[C@H](C)CC[C@]2(C)CC[C@]3(C)C(=CC[C@@H]4[C@@]5(C)CC[C@H](O)C(C)(C)[C@@H]5CC[C@]43C)[C@H]12 | 50 | > 50 |  | 
2 | CC1(C)CC[C@]2(C)CC[C@]3(C)C(=CC[C@@H]4[C@@]5(C)CCC(=O)C(C)(C)[C@@H]5CC[C@]43C)[C@@H]2C1 | 38.7 | > 50 |  | 
3 | C[C@H]1[C@H](C)CC[C@]2(C)CC[C@]3(C)C(=CC[C@@H]4[C@@]5(C)CCC(=O)C(C)(C)[C@@H]5CC[C@]43C)[C@H]12 | 40.3 | > 50 |  | 
4 | C=C(C)[C@@H]1CC[C@]2(COC(C)=O)CC[C@]3(C)[C@H](CC[C@@H]4[C@@]5(C)CC[C@H](OC(C)=O)C(C)(C)[C@@H]5CC[C@]43C)[C@@H]12 [BETULIN DIACETATE] | 36.8 | 3.4 |  | 
5 | C=C(C)[C@@H]1CC[C@]2(C=O)CC[C@]3(C)[C@H](CC[C@@H]4[C@@]5(C)CC[C@H](O)C(C)(C)[C@@H]5CC[C@]43C)[C@@H]12 [BETULINALDEHYDE] | 6.4 | 3.3 | 70.4 | 
6 | C=C(C)[C@@H]1CC[C@]2(C(=O)O)CC[C@]3(C)[C@H](CC[C@@H]4[C@@]5(C)CC[C@H](O)C(C)(C)[C@@H]5CC[C@]43C)[C@@H]12 [BETULINIC ACID] | 7.9 | 4.1 |  | 
7 | C=C(C)[C@@H]1CC[C@]2(CO)CC[C@]3(C)[C@H](CC[C@@H]4[C@@]5(C)CC[C@H](O)C(C)(C)[C@@H]5CC[C@]43C)[C@@H]12 [BETULIN] | 27.4 | 4.8 |  | 
8 | C=C(C)[C@@H]1CC[C@]2(C=O)CC[C@]3(C)[C@H](CC[C@@H]4[C@@]5(C)CCC(=O)C(C)(C)[C@@H]5CC[C@]43C)[C@@H]12 [BETULONAL] | 4.1 | 0.35 |  | 
9 | C=C(C)[C@@H]1CC[C@]2(CO)CC[C@]3(C)[C@H](CC[C@@H]4[C@@]5(C)CCC(=O)C(C)(C)[C@@H]5CC[C@]43C)[C@@H]12 [BETULONE] | 29.3 | 0.19 |  | 
10 | CC1(C)CC[C@]2(CO)CC[C@]3(C)C(=CC[C@@H]4[C@@]5(C)CC[C@H](O)C(C)(C)[C@@H]5CC[C@]43C)[C@@H]2C1 [ERYTHRODIOL] | 33.4 | > 50 |  | 
11 | C=C(C)[C@@H]1CC[C@]2(C)CC[C@]3(C)[C@H](CC[C@@H]4[C@@]5(C)CCC(=O)C(C)(C)[C@@H]5CC[C@]43C)[C@@H]12 [LUPENONE] | 25.4 | 0.35 |  | 
12 | C=C(C)[C@@H]1CC[C@]2(C)CC[C@]3(C)[C@H](CC[C@@H]4[C@@]5(C)CC[C@H](OC(C)=O)C(C)(C)[C@@H]5CC[C@]43C)[C@@H]12 [LUPENYL ACETATE] | 22.7 | 7.5 |  | 
13 | C=C(C)[C@@H]1CC[C@]2(C)CC[C@]3(C)[C@H](CC[C@@H]4[C@@]5(C)CC[C@H](O)C(C)(C)[C@@H]5CC[C@]43C)[C@@H]12 [LUPEOL] | 38 | 9.9 |  | 
14 | C=C(C)[C@@H]1CC[C@]2(C(=O)OC)CC[C@]3(C)[C@H](CC[C@@H]4[C@@]5(C)CC[C@H](O)C(C)(C)[C@@H]5CC[C@]43C)[C@@H]12 [METHYL BETULINATE] | 4.9 | 2.5 |  | 
15 | CC1(C)CC[C@]2(C(=O)O)CC[C@]3(C)C(=CC[C@@H]4[C@@]5(C)CC[C@H](O)C(C)(C)[C@@H]5CC[C@]43C)[C@@H]2C1 [OLEANOLIC_ACID] | 4.8 |  |  | inactive
16 | C[C@H]1[C@H](C)CC[C@]2(C(=O)O)CC[C@]3(C)C(=CC[C@@H]4[C@@]5(C)CC[C@H](O)C(C)(C)[C@@H]5CC[C@]43C)[C@H]12 [URSOLIC ACID] | 3.1 |  |  | inactive
17 | C[C@H]1[C@H](C)CC[C@]2(CO)CC[C@]3(C)C(=CC[C@@H]4[C@@]5(C)CC[C@H](O)C(C)(C)[C@@H]5CC[C@]43C)[C@H]12 [UVAOL] | 46.8 | > 50 |  | 
18 | CC1(C)CC[C@]2(C)CC[C@]3(C)C(=CC[C@@H]4[C@@]5(C)CC[C@H](O)C(C)(C)[C@@H]5CC[C@]43C)[C@@H]2C1 [beta-AMYRIN] | 48.8 | > 50 |  | 
